# Source: PubChem
# The list is not random: actives were taken first. Their share in the collection is about 4.8%.
# PAFAH2 FP inh = PAFAH2 enzyme inhibitors, primary screen, biochemical, fluorescence polarization, human. Platelet-activating factor acetylhydrolase 2, cytoplasmic (Homo sapiens), Q99487. recombinant PAFAH2, FP-rhodamine activity probe. inhibition, % at 3.39 µM. actives 0.99% (n = 340,000). AID 492956, 2010;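 active = inhibition above the mean over all tested compounds plus 3 SD, cut at about 30% in these data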;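 also: inhibitors block probe labeling of enzyme so polarization drops; 0% = enzyme with DMSO and 100% = wells lacking PAFAH2 protein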
# UCH37 inh = inhibitors of human UCH37 deubiquitinase, primary screen, biochemical, Ub-AMC cleavage, fluorescence; inhibition, % (concentration not given with the values); purified proteasome/UCH37; actives 0.33% (n = 330,000); Ubiquitin carboxyl-terminal hydrolase isozyme L5 (Homo sapiens), Q9Y5K5;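 active = mean inhibition over replicate wells above about 20%, limit read from the data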;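 also: 0% = compound-free wells with enzyme and 100% = wells lacking proteasome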
#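 Test system – human UCH37 enzyme supplied as purified proteasome complex · Incubation – 30 min preincubation with enzyme, 25 min cleavage at room temperature · Detection – AMC fluorescence from Ub-AMC cleavage, excitation 355 nm, emission 460 nm · Benchmarks – no-proteasome wells (full inhibition) and compound-free wells (no inhibition)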
# GRIN3A LBD mod = binders of NR3A ligand-binding domain, primary screen, biophysical, differential scanning fluorimetry, uHTS; NR3A LBD differential scanning fluorimetry, Tm shift; 0% = protein alone, 100% = glycine-bound protein; AID 1259313, 2017; Tm shift relative to glycine control, % at 25 µM; actives 2.5% (n = 340,000);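 active = melting temperature shift of at least 10% of the positive control shift, at one fixed dose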
# pPAFAH inh = pPAFAH enzyme inhibitors, primary screen, biochemical, fluorescence polarization, human | Platelet-activating factor acetylhydrolase (Homo sapiens), Q13093 | recombinant pPAFAH, FP-rhodamine probe fluorescence polarization | inhibition, % at 3.39 µM | actives 1.5% (n = 330,000);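 active = inhibition above the mean inhibition across the screen plus 3 SD, cut at about 25% in these data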;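 also: inhibitors block binding of the rhodamine activity-based probe so polarization drops; 0% = enzyme with DMSO and 100% = wells lacking pPAFAH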
# Target sequence (Q13093 whole entry, looked up): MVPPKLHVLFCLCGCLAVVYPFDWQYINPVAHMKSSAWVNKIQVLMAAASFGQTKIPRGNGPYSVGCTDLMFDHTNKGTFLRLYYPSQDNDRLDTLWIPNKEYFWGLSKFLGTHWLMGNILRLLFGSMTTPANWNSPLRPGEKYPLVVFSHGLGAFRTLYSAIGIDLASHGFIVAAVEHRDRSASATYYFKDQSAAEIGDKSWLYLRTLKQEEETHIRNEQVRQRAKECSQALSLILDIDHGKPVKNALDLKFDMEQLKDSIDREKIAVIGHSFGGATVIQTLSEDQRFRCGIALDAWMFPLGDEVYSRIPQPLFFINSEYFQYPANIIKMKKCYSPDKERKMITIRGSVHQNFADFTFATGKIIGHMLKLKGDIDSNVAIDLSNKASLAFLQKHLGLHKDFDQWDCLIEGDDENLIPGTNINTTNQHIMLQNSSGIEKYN
# PAFAH1B3 inh = PAFAH1B3 enzyme inhibitors, primary screen, biochemical, fluorescence polarization, human; Platelet-activating factor acetylhydrolase IB subunit alpha1 (Homo sapiens), Q15102; recombinant PAFAH1B3, FP-rhodamine probe; inhibition, % at 3.39 µM; actives 0.28% (n = 340,000);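 active = inhibition above the screen-wide average of all tested compounds plus 3 SD, cut at about 25% in these data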;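 also: 0% = enzyme with DMSO only and 100% = wells lacking PAFAH1B3 protein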
# PAFAH1B2 inh = PAFAH1B2 enzyme inhibitors, primary screen, biochemical, fluorescence polarization, human. Platelet-activating factor acetylhydrolase IB subunit alpha2 (Homo sapiens), P68402. recombinant PAFAH1B2, FP-rhodamine activity probe. inhibition, % at 3.39 µM. actives 1.2% (n = 340,000). AID 492953, 2010;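 active = inhibition above the mean of all tested compounds plus 3 SD, cut at about 24% in these data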;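 also: 0% = enzyme with DMSO and 100% = wells lacking PAFAH1B2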
# Target sequence (P68402 whole entry, looked up): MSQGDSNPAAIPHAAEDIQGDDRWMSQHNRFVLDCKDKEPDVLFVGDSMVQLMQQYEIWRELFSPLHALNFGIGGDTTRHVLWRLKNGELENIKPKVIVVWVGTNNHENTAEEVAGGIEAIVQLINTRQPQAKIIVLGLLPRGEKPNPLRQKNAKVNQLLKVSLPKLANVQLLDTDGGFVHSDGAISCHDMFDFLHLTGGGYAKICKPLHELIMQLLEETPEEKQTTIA
# PAFAH2 FP conf = PAFAH2 enzyme inhibitors, confirmation, biochemical, fluorescence polarization, human | shares compounds with PAFAH2 FP inh | recombinant PAFAH2, FP-rhodamine activity probe | inhibition, % at 3.39 µM | actives 65% (n = 2,300) | AID 493030, 2011;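 active = mean inhibition over three repeats above a set limit taken from the earlier primary screen, cut at about 30% in these data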;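 also: inhibitor blocks binding of rhodamine activity probe so polarization falls; 0% = enzyme with DMSO and 100% = wells lacking PAFAH2 protein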
# Active calls of the source: *; . = no result shown.
SMILES,PAFAH2 FP inh,UCH37 inh,GRIN3A LBD mod,pPAFAH inh,PAFAH1B3 inh,PAFAH1B2 inh,PAFAH2 FP conf
Cc1ccc(C=NNC(=O)C2COc3cc4ccccc4cc3O2)o1 (centres undefined),.,-1.3,.,.,.,.,.
CC(=NNS(=O)(=O)c1ccc([N+](=O)[O-])cc1)c1c[nH]c2ccccc12,.,-1.2,.,.,.,.,.
CC1(C)CC(=NNc2ccc([N+](=O)[O-])cc2[N+](=O)[O-])C(C)(C)O1,.,4.1,.,.,.,.,.
CC(=O)c1ccc2c(c1)C1C=CCC1C(C(=O)O)N2 (centres undefined),.,12.3,-0.6,.,.,.,.
O=C(CC(=O)NN=Cc1cccc(Cl)c1Cl)NCc1ccccc1,.,2.2,.,.,.,.,.
COc1ccc(C(NC(=O)/C=C\c2ccco2)c2ccc(OC)c(OC)c2)cc1 (centres undefined),0.6,2.2,0.9,4.6,2.4,3.2,.
COc1cc(/C=C2\C(=O)ON=C2c2ccccc2)cc(Cl)c1O,32.9*,5.2,-8.6,2.0,-8.3,0.3,46.9*
CCC(=O)Nc1ccc(C(=O)n2ccc(C)n2)cc1,58.8*,2.4,0.2,-9.3,8.6,5.3,60.8*
Cc1cc(C)cc(C(=O)OCC(=O)NC2CCCC2)c1,43.2*,-0.1,1.2,2.4,1.7,-1.3,22.9
CCN(CC(=O)Nc1ccc(NC(C)=O)cc1)C(=O)c1cc(-c2ccccc2)nn1-c1ccccc1,7.0,2.6,-1.0,4.8,-7.1,12.7,.
O=C(OCc1nnc(-c2ccc([N+](=O)[O-])cc2)o1)c1ccc(F)c(S(=O)(=O)N2CCOCC2)c1,30.1*,4.6,0.3,.,-2.2,5.5,22.4
Cc1cc2c(cc(C(=O)N3CCC(C(=O)NC4CCCC4)CC3)n2Cc2c(F)cccc2Cl)o1,63.8*,4.3,0.2,-0.6,-1.9,3.7,49.4*
N#CC(=NNc1ccc(Cl)cc1)C(=O)c1ccsc1,.,6.1,.,.,.,.,.
CCOc1ccc(NC(=O)COC(=O)C2C3CC4OC(=O)C2C4C3)cc1 (centres undefined),47.1*,3.8,-1.9,-1.9,1.6,0.7,40.2*
Cc1ccc(NC(=O)C(C)Sc2nc(=O)cc(N)n2-c2ccccc2)cc1 (centres undefined),8.7,3.0,-2.1,-0.4,5.1,-3.6,.
COc1cc(C=O)ccc1OCCOCCOc1c(C)cc(Cl)cc1Cl,1.7,0.3,0.0,14.8,-3.6,1.2,.
COc1ccccc1CC(=O)Nc1ccccc1O,58.4*,0.4,5.5,2.3,4.7,-5.5,59.6*
Cc1ccc(NC(=O)COC(=O)c2ccccc2F)cc1S(=O)(=O)N1CCCCC1,66.9*,2.7,-6.8,.,-0.6,1.4,59.0*
O=C(COC(=O)C1CC1)Nc1ccc(Cl)cn1,31.3*,-0.6,-0.9,4.3,0.8,4.8,26.7
COc1ccccc1NC(=O)c1ccccc1NS(=O)(=O)c1cccs1,43.6*,-0.1,2.5,8.2,6.7,3.3,40.1*
CC(C)Cn1c(=O)c(C(=O)NN=Cc2cccc(F)c2)c(O)c2ccccc21,.,4.2,.,.,.,.,.
N/C(Cc1ccc(Cl)cc1Cl)=N\OC(=O)c1ccccc1,77.8*,5.1,-1.2,1.5,4.8,4.9,77.7*
COc1cc(N)c(Cl)cc1C(=O)OCC(=O)NCC1CCCCC1,60.0*,0.8,-0.2,3.2,6.0,-0.5,52.0*
C=C(C)c1cccc(C(C)(C)NC(=O)NNC(=O)c2ccccc2O)c1,35.0*,-12.2,-1.2,0.6,18.9,1.4,29.6
Cc1sc2nc(-c3cccs3)oc(=O)c2c1C,63.3*,-46.7,-1.5,-2.7,-1.6,-3.2,67.4*
SMILES,PAFAH2 FP inh,UCH37 inh,GRIN3A LBD mod,pPAFAH inh,PAFAH1B3 inh,PAFAH1B2 inh,PAFAH2 FP conf
CCN1CC(O)=C(c2nc3ccccc3s2)C1=N,51.6*,2.6,-0.8,21.2,5.2,0.3,23.4
O=C(Cn1c(=O)sc2ccccc21)Nc1ccc(O)cc1,31.2*,0.2,0.0,-5.5,9.7,3.6,29.1
CC1CC1C(=O)OCC(=O)NCc1ccc(Cl)cc1Cl (centres undefined),62.3*,1.7,1.9,5.5,4.3,4.9,53.2*
COc1ccc(C(=O)OCC(=O)NCc2cccs2)c(OC)c1OC,71.8*,1.7,0.2,6.0,12.8,6.8,64.7*
COc1cc(C(=O)OCC(=O)N2CCCCCC2)c([N+](=O)[O-])cc1OC,35.4*,9.4,3.6,3.0,11.9,6.2,23.8
COc1ccc(CCNC(=O)COC(=O)c2cccs2)cc1,43.8*,3.0,0.9,.,1.3,-1.0,33.8*
COc1cccc2cc(C(=O)Nc3ccccc3C)c(=NNS(=O)(=O)c3ccccc3)oc12,.,6.0,.,.,.,.,.
CCOC(=O)c1c(-c2ccccc2)oc2ccc(OCC(=O)NNC(=O)CCCC(=O)O)cc12,40.6*,-449.1,-6.2,.,23.2,17.1,3.3
Cc1cccc(NC(=O)c2cc(NC(=O)c3ccccc3)ccc2N2CCCCC2)c1,-4.4,-49.4,-4.9,4.8,-2.7,-1.8,.
Cc1ccc(C(=O)OCC(=O)NCc2cccs2)c(C)c1,31.7*,2.8,0.8,1.4,6.1,-2.6,25.0
CNc1ccc(C(=O)OCC(=O)Nc2ccnn2C(C)C)cc1[N+](=O)[O-],59.8*,5.6,3.0,1.6,2.9,4.0,45.6*
Cc1nn(-c2ccccc2)c(N2CCCC2)c1C=NNC(=S)Nc1ccccc1F,.,-6.9,.,.,.,.,.
Cc1ccnc(N=Cc2nc(-c3ccccc3Br)oc2O)c1,63.5*,0.8,-10.1,0.2,9.9,1.8,60.2*
O=C(COC(=O)CCCN1C(=O)c2cccc3cccc(c23)C1=O)Nc1cccc(Br)c1,56.2*,-55.3,-12.2,13.2,3.8,6.5,24.5
CCN(C)c1ccc(C=Nn2nnnc2N)cc1,.,-91.9,.,.,.,.,.
O=C(COC(=O)/C=C/c1ccco1)NCc1ccc(Cl)cc1,42.8*,1.4,1.2,-3.1,1.6,3.7,37.8*
Cc1nc2ccccc2c(=O)n1N=Cc1ccccc1O,.,-3.1,.,.,.,.,.
NC(=O)c1cc2ccccc2oc1=NNC(=O)c1cccc(Cl)c1,.,1.7,.,.,.,.,.
Cc1cc(C)nc(NN=CC2=C(N3CCOCC3)/C(=C\c3ccc(Cl)cc3)CC2)n1,.,-9.2,.,.,.,.,.
Cc1nonc1C(=O)NN=Cc1ccncc1,.,2.1,.,.,.,.,.
